Data: ChEMBL document CHEMBL4177757, “Tight-Binding Inhibition of Human Monoamine Oxidase B by Chromone Analogs: A Kinetic, Crystallographic, and Biological Analysis” (J Med Chem, 2018)

Assays:
[1] = biological target: T1, Amine oxidase [flavin-containing] B (Homo sapiens, UniProt P27338); assay: Tight-binding competitive inhibition of recombinant human MAO-B expressed in Pichia pastoris using benzylamine as substrate by fluorimetric horseradish peroxidase-Amplex Red-coupled assay
T1 sequence (P27338 whole entry): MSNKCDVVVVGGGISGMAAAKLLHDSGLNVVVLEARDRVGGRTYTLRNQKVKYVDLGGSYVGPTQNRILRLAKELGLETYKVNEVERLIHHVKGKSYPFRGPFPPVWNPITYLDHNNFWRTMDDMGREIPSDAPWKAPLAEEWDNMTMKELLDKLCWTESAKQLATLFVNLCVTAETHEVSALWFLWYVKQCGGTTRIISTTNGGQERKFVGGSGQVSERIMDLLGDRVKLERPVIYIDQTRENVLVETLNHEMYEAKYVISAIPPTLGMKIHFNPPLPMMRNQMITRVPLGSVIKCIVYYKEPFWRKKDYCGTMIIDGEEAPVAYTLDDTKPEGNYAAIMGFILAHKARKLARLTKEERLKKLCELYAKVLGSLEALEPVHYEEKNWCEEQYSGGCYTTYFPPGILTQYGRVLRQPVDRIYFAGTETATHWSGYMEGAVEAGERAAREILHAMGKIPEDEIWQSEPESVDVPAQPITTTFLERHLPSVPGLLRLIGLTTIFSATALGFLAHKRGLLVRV

[2] = biological target: T2, Amine oxidase [flavin-containing] A (Homo sapiens, UniProt P21397); assay: Inhibition of recombinant human MAO-A expressed in Pichia pastoris up to 100 uM using kynuramine as substrate by fluorimetric horseradish peroxidase-Amplex Red-coupled assay
T2 sequence (P21397 whole entry): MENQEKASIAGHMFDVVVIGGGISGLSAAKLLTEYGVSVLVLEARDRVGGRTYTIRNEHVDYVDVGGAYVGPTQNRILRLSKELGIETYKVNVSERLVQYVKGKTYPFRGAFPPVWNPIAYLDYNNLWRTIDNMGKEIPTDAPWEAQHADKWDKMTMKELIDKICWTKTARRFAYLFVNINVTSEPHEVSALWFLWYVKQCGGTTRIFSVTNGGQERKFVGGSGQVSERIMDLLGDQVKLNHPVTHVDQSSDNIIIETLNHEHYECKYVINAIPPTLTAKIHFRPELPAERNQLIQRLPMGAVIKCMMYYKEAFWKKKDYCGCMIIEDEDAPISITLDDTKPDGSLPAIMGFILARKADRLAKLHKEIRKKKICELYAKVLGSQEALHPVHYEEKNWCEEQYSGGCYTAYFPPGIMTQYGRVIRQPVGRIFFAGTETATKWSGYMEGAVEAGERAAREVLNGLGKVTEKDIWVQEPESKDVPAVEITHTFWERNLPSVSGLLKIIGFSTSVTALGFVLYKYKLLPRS

[3] = biological target: T1, Amine oxidase [flavin-containing] B; assay: Non-competitive inhibition of recombinant human MAO-B expressed in Pichia pastoris using benzylamine as substrate by fluorimetric horseradish peroxidase-Amplex Red-coupled assay
In short: (§1)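 Purified Pichia-expressed human MAO-B, benzylamine substrate, H2O2 detected by HRP-Amplex Red coupling. Initial rates were measured at varying substrate and inhibitor levels. Inhibition mode came from global fits to competitive, mixed, non-competitive and uncompetitive Michaelis-Menten forms, chosen by r², plus double-reciprocal plots ([…] vs 1/[S]).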

[4] = biological target: T1, Amine oxidase [flavin-containing] B; assay: Mixed-type inhibition of recombinant human MAO-B expressed in Pichia pastoris using benzylamine as substrate by fluorimetric horseradish peroxidase-Amplex Red-coupled assay; in short: as §1

Ki [1] [nM] | inhibition (INH) [2] | inhibition (INH) [3] | inhibition (INH) [4] | Compound
2930 | Not Active | – | – | O=c1c(CNc2cccc(Cl)c2)coc2ccccc12
31 | Not Active | Active | Active | O=C(Nc1cccc(F)c1)c1coc2ccccc2c1=O
